This passage reports Activity and IC50 results from ChEMBL document CHEMBL1152395, “Scuteflorins A and B, dihydropyranocoumarins from Scutellaria lateriflora” (J Nat Prod, 2009).

Data set [1] can be described thus: Cytotoxicity against pig LLC-PK11 cells upto 50 uM by neutral red assay. Type of data set: cell-based, Sus scrofa. The method in brief:
(§1)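 Neutral red uptake assay. Purified compounds were tested up to 50 μM and the methanol extract up to 50 μg/mL. The panel was normal Vero monkey kidney fibroblasts and LLC-PK11 pig kidney epithelial cells, plus solid tumour lines HepG2, SK-MEL, KB, BT-549 and SK-OV-3.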

A further data set relates to SK-MEL. As to the kind of experiment: Cytotoxicity against human SK-MEL cells upto 50 uM by neutral red assay. Type of data set: functional, cell-based. The method in brief: as §1
For a further data set, the system named is SK-OV-3. As to the kind of experiment: Cytotoxicity against human SKOV3 cells upto 50 uM by neutral red assay. It counts as functional, cell-based. A digest of the protocol:
as §1

The subject of a further data set is BT-549. As to the kind of experiment: Cytotoxicity against human BT549 cells upto 50 uM by neutral red assay. Type of data set: functional, cell-based. A digest of the protocol:
as §1

Data set [2] concerns SW1353. As to the kind of experiment: Cytotoxicity against human SW1353 cells by neutral red assay. It counts as cell-based.
The test system of another data set is KB. As to the kind of experiment: Cytotoxicity against human KB cells upto 50 uM by neutral red assay. It counts as functional, cell-based. The method in brief: as §1
Another data set concerns HepG2. Nature of the data set: Cytotoxicity against human HepG2 cells upto 50 uM by neutral red assay. Type of data set: functional, cell-based. A digest of the protocol: as §1
The target of data set [3] is Transcription factor Sp1 (Homo sapiens) (UniProt P08047). Nature of the data set: Inhibition of SP1-dependent luciferase expression. A digest of the protocol: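 Counter-screen in SW1353 cells for inhibition of luciferase expression from a control plasmid driven by Sp-1. It runs alongside the PMA-induced NF-κB transcription assay to exclude nonspecific or cytotoxic effects.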
Chain of Transcription factor Sp1 (Homo sapiens) (P08047 whole entry): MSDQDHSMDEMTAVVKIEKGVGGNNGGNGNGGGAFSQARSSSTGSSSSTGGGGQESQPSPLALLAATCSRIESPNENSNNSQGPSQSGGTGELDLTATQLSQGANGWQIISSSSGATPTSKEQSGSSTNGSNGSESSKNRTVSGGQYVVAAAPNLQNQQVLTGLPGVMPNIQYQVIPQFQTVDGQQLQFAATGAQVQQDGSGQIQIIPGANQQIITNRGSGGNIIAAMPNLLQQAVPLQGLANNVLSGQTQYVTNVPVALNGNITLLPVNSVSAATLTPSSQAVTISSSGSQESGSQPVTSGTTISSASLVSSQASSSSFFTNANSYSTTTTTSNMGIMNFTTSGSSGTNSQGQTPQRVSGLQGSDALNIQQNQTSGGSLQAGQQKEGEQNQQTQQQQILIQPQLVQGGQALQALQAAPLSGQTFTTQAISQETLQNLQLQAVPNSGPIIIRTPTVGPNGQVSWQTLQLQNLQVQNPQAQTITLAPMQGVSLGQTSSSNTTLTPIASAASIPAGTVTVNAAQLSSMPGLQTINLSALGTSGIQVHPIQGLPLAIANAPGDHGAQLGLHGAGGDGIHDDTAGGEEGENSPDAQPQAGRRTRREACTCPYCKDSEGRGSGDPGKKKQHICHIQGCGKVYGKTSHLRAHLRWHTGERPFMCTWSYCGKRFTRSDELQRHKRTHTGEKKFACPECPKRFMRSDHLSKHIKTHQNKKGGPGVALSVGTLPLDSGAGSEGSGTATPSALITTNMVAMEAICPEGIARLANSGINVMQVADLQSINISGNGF

In a further data set the test system is Vero. As to the kind of experiment: Cytotoxicity against african green monkey Vero cells upto 50 uM by neutral red assay. The note with it: chlorocebus sabaeus. It counts as cell-based. The method in brief: as §1
The test system of data set [4] is SW1353. Nature of the data set: Antiinflammatory activity in PMA-stimulated human SW1353 cells assessed as inhibition of NF-kappaB activation. Type of data set: functional, cell-based. The method in brief:
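SW1353 cells were stimulated with PMA, and inhibition of NF-κB-mediated transcription was scored as IC50. Parthenolide was the positive control. Specificity was checked against a Sp-1-dependent luciferase control plasmid.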

For data set [5], the system named is HL-60. As to the kind of experiment: Cytotoxicity against human HL60 cells by neutral red assay. Type of data set: cell-based.
The test system of data set [6] is HL-60. As to the kind of experiment: Antioxidant activity in human HL60 cells assessed as inhibition of relative oxygen species generation by DCFH-DA method. Type of data set: functional, cell-based. A digest of the protocol:
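Intracellular reactive oxygen species generation was measured in myelomonocytic HL-60 cells by the DCFH-DA method. IC50 values were derived, and vitamin C served as positive control. Cytotoxicity in HL-60 cells was checked up to 62.5 μM within this assay.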

Calls of active or inactive are those of the source. The rule behind the calls is not given here. Some results are limits rather than exact numbers.

As for `C[C@@H]1CC[C@]2(C(=O)O)CC[C@]3(C)C(=CC[C@@H]4[C@@]5(C)CC[C@H](O)C(C)(C)[C@@H]5CC[C@]43C)[C@@H]2[C@]1(C)O` [POMOLIC ACID], the Activity result (in data set [1]; with SW1353 [2]; in the data set on Vero) was “Non-toxic” throughout. Moreover, the outcome (with SK-MEL; with SK-OV-3; in the data set on BT-549; in the data set with KB; with HepG2; in data set [3]) was inactive.

Take `COc1ccccc1-c1cc(=O)c2c(O)cc(O)c(OC)c2o1`: the Activity result (in [1]; with SW1353 [2]; in the data set on Vero) was “Non-toxic” in each case. Moreover, the outcome (in the data set with SK-MEL; with SK-OV-3; in the data set on BT-549; in the data set on KB; in the data set with HepG2; in data set [3]) was inactive.

What is called IC50 is the concentration needed to halve the response being measured. Take `C=C1C(=O)O[C@@H]2C3O[C@]3(C)CC/C=C(\C)CC[C@@H]12` (some centres not stated): in the data set with SW1353 [4], the IC50 amounted to 4.1 µM.

In the case of `COc1c(O)cc(O)c2c(=O)cc(-c3ccccc3)oc12` [WOGONIN], the Activity entry is recorded as “Non-toxic” in data set [1], “Non-toxic” in the data set with SW1353 [2], “Not Active” in the data set on HL-60 [5] and “Non-toxic” in the data set on Vero. Also, the outcome (in the data set with SK-MEL; in the data set with SK-OV-3; with BT-549; in the data set with KB; with HepG2; in data set [3]) was inactive. The IC50 in the data set on SW1353 [4] turned out to be 39 µM.

As for `CC(C)=CC(=O)O[C@H]1Cc2cc3ccc(=O)oc3cc2OC1(C)C` [DECURSIN], the Activity result (in [1]; in the data set on SW1353 [2]; with Vero) was “Non-toxic” in each case. In addition, the outcome (in the data set on SK-MEL; in the data set on SK-OV-3; with BT-549; in the data set on KB; with HepG2; in [3]) was inactive.

Turning to `CC[C@H](CC[C@@H](C)[C@H]1CC[C@H]2[C@@H]3CC=C4C[C@@H](O)CC[C@]4(C)[C@H]3CC[C@]12C)C(C)C` [BETA-SITOSTEROL], the Activity entry (in data set [1]; with SW1353 [2]; in the data set with Vero) was “Non-toxic” throughout. In addition, the outcome (in the data set with SK-MEL; in the data set with SK-OV-3; in the data set on BT-549; with KB; in the data set on HepG2; in data set [3]) was inactive.

As to `O=C1C[C@@H](c2ccccc2)Oc2cc(O)cc(O)c21` [PINOCEMBRIN], the Activity entry (in data set [1]; in the data set on SW1353 [2]; with Vero) was “Non-toxic” each time. Besides, the result (with SK-MEL; in the data set with SK-OV-3; in the data set on BT-549; in the data set on KB; with HepG2; in [3]) was inactive.

`C[C@H]1[C@H](C)CC[C@]2(C(=O)O)CC[C@]3(C)C(=CC[C@@H]4[C@@]5(C)CC[C@H](O)C(C)(C)[C@@H]5CC[C@]43C)[C@H]12` [URSOLIC ACID]: the Activity entry (in [1]; in the data set with SW1353 [2]; with Vero) was “Non-toxic” throughout. Besides, the result (in the data set with SK-MEL; with SK-OV-3; in the data set on BT-549; in the data set with KB; with HepG2; in data set [3]) was inactive.

Consider `COc1c(O)cc2c(c1O)C(=O)C[C@@H](c1ccccc1)O2` [DIHYDROOROXYLIN A], for which the Activity result (in data set [1]; with SW1353 [2]; in the data set with Vero) was “Non-toxic” throughout. Further, the result (with SK-MEL; with SK-OV-3; in the data set with BT-549; in the data set on KB; in the data set on HepG2; in data set [3]) was inactive.

Turning to `CCCCCCCCCCCCCCCC(=O)O` [PALMITIC ACID], the Activity result (in [1]; with SW1353 [2]; in the data set on Vero) was “Non-toxic” each time. Besides, the result (in the data set with SK-MEL; in the data set with SK-OV-3; with BT-549; in the data set on KB; in the data set with HepG2; in data set [3]) was inactive.

As for `C=C(C)[C@@H]1CC[C@]2(C)CC[C@]3(C)[C@H](CC[C@@H]4[C@@]5(C)CC[C@H](O)C(C)(C)[C@@H]5CC[C@]43C)[C@@H]12` [LUPEOL], the Activity result (in data set [1]; in the data set with SW1353 [2]; with Vero) was “Non-toxic” in each case. Also, the outcome (with SK-MEL; in the data set on SK-OV-3; with BT-549; with KB; with HepG2; in data set [3]) was inactive.

For the compound `CC[C@H](CC[C@@H](C)[C@H]1CC[C@H]2[C@@H]3CC=C4C[C@@H](O[C@@H]5O[C@H](CO)[C@@H](O)[C@H](O)[C@H]5O)CC[C@]4(C)[C@H]3CC[C@]12C)C(C)C` [SITOGLUSIDE], the Activity entry (in data set [1]; in the data set on SW1353 [2]; with Vero) was “Non-toxic” each time. The result (with SK-MEL; in the data set with SK-OV-3; with BT-549; in the data set on KB; with HepG2; in [3]) was inactive.

With `O=C1O[C@H]([C@@H](O)CO)C(O)=C1O` [ASCORBIC ACID], the IC50 in the data set with HL-60 [6] (Homo sapiens, HL-60, read-out: IC50) stood at 0.01 µM.

As for `CC1(C)CC[C@]2(C(=O)O)CC[C@]3(C)C(=CC[C@@H]4[C@@]5(C)CC[C@@H](O)[C@](C)(CO)[C@@H]5CC[C@]43C)[C@@H]2C1` [SCUTELLARIC ACID], the Activity result (in data set [1]; in the data set on SW1353 [2]; in the data set on Vero) was “Non-toxic” each time. Also, the result (with SK-MEL; in the data set on SK-OV-3; with BT-549; with KB; in the data set with HepG2; in data set [3]) was inactive.

With `COc1c(O)cc2oc(-c3ccccc3)cc(=O)c2c1O` [OROXYLIN A], the Activity result (in [1]; with SW1353 [2]; in the data set on Vero) was “Non-toxic” in each case. For the same compound, the result (with SK-MEL; in the data set on SK-OV-3; with BT-549; with KB; in the data set on HepG2; in data set [3]) was inactive. Also, the IC50 result in the data set on HL-60 [6] (hl-60) is “Not Active”; in the data set with SW1353 [4], over 50 µM.

As for `C/C=C(/C)C(=O)O[C@H]1C(=O)c2cc3ccc(=O)oc3cc2OC1(C)C` [SCUTEFLORIN B], the Activity result (in [1]; with SW1353 [2]; in the data set with Vero) was “Non-toxic” throughout. The result (in the data set on SK-MEL; with SK-OV-3; in the data set with BT-549; with KB; in the data set on HepG2; in data set [3]) was inactive.

With `O=c1cc(-c2ccccc2)oc2cc(O)cc(O)c12` [CHRYSIN], the Activity entry (in data set [1]; in the data set on SW1353 [2]; with Vero) was “Non-toxic” each time. Further, the outcome (with SK-MEL; in the data set on SK-OV-3; in the data set with BT-549; with KB; with HepG2; in [3]) was inactive. Further, the IC50 result was “Not Active” in the data set on HL-60 [6] (hl-60) and 33 µM in the data set with SW1353 [4].

As to `CC(C)=CC(=O)O[C@H]1C(=O)c2cc3ccc(=O)oc3cc2OC1(C)C` [SCUTEFLORIN A], the Activity entry (in [1]; in the data set with SW1353 [2]; with Vero) was “Non-toxic” throughout. Moreover, the outcome (with SK-MEL; in the data set on SK-OV-3; in the data set with BT-549; in the data set with KB; in the data set on HepG2; in data set [3]) was inactive.
